Measured values from ChEMBL document CHEMBL1127305, “kappa Opioid receptor selective affinity labels: electrophilic benzeneacetamides as kappa-selective opioid antagonists” (J Med Chem, 1994).

Assays:
Assay type in all cases: functional, organism-based
Cavia porcellus [1] = species on record: Cavia porcellus; assay: Tested for agonist potency by conducting tests on electrically stimulated guinea pig ileal longitudinal muscle preparation; conditions: Muscle tissue
In short: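 Electrically stimulated guinea pig ileal longitudinal muscle preparation. Values are arithmetic means of at least three experiments.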

Cavia porcellus [2] = species on record: Cavia porcellus; assay: Tested for wash-resistant activity by incubating guinea pig ileal longitudinal muscle (pre-treated with the compound) with naltrexone (500 nM). Number of determinations, n=3; conditions: Muscle tissue
In short: (§1)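 Agonist-treated guinea pig ileal longitudinal muscle was first washed forty times with Krebs' buffer. It was then incubated with naltrexone (500 nM) for 15 min. Read-out was percent recovery of twitch height.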

Cavia porcellus [3] = species on record: Cavia porcellus; assay: Tested for wash-resistant activity in guinea pig ileal longitudinal muscle preparation, after forty washes with Kreb's buffer pre-incubated with compound; conditions: Muscle tissue
In short: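 Electrically stimulated guinea pig ileal longitudinal muscle was incubated with agonist, then given forty washes with Krebs' buffer. Read-out was percent recovery of twitch height.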

Cavia porcellus [4] = species on record: Cavia porcellus; assay: Tested for wash-resistant activity by incubating guinea pig ileal longitudinal muscle (pre-treated with the compound) with naltrexone (500 nM).Number of determinations, n=3; conditions: Muscle tissue; in short: as §1
Cavia porcellus [5] = species on record: Cavia porcellus; assay: Tested for wash-resistant activity after forty post-washes (for removal of naltrexone) with Kreb's buffer pre-incubated with compound
In short: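 Agonist-treated guinea pig ileal longitudinal muscle was washed, then incubated with naltrexone (500 nM) for 15 min. A further forty washes with Krebs' buffer followed. Read-out was percent recovery of twitch height.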

| Structure (SMILES) | IC50 (Cavia porcellus [1]) | also measured |
| --- | --- | --- |
| CN(C(=O)Cc1ccc(Cl)c(Cl)c1)[C@@H](CN1CCCC1)c1ccccc1 | 198 nM |  |
| CN(C(=O)Cc1ccc(Cl)c(Cl)c1)C(CN1CCCC1)c1ccc(N)cc1 (stereo not drawn) | 0.65 nM |  |
| CN(C(=O)Cc1ccc(Cl)c(Cl)c1)[C@H](CN1CCCC1)c1ccc(N=C=S)cc1 | 38.6 nM |  |
| CN(C(=O)Cc1ccc(Cl)c(Cl)c1)[C@H](CN1CCCC1)c1cccc(N)c1 | 0.17 nM |  |
| CN(C(=O)Cc1ccc(Cl)c(Cl)c1)[C@H](CN1CCCC1)c1ccccc1 [ICI-199,441] | 0.27 nM | Recovery (Cavia porcellus [2]): 59%; Recovery (Cavia porcellus [3]): 20% |
| COC(=O)/C=C/C(=O)Nc1ccc([C@@H](CN2CCCC2)N(C)C(=O)Cc2ccc(Cl)c(Cl)c2)cc1 | 11.2 nM |  |
| CN(C(=O)Cc1ccc(Cl)c(Cl)c1)[C@H](CN1CCCC1)c1cccc(N=C=S)c1 | 23.8 nM | Recovery (Cavia porcellus [4]): 41%; Recovery (Cavia porcellus [3]): 0%; Recovery (Cavia porcellus [5]): 0% |
| COC(=O)/C=C/C(=O)Nc1cccc([C@@H](CN2CCCC2)N(C)C(=O)Cc2ccc(Cl)c(Cl)c2)c1 | 29 nM |  |
